Experimental data published in ChEMBL document CHEMBL4316643, “Sesquiterpenes from an Eastern African Medicinal Mushroom Belonging to the Genus Sanghuangporus” (J Nat Prod, 2019).
Values after ≈ are worked out from the molar mass of the structure shown. Active and inactive are the calls of the source. The rule behind the calls is not given here.

Experiments:
Bacillus subtilis = test: Antimicrobial activity against Bacillus subtilis DSM 10 by serial dilution assay; assay type: functional
KB 3-1 = test: Cytotoxicity in human KB 3.1 cells; assay type: functional, cell-based
Outline: (§1)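 In vitro cytotoxicity against mouse fibroblast L929 and HeLa-derived KB-3.1 cells; serial dilutions from a starting concentration of 37 μg/mL; IC50 determined.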

[1] = system: Mycolicibacterium smegmatis; test: Antimicrobial activity against Mycobacterium smegmatis DSM 43524 by serial dilution assay; assay type: functional
Mucor hiemalis = test: Antimicrobial activity against Mucor hiemalis DSM 2656 by serial dilution assay; assay type: functional
Outline: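 Serial dilution MIC assay in 96-well plates using YM medium for the filamentous fungus; starting concentration 300 μg/mL.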

Staphylococcus aureus = test: Antimicrobial activity against Staphylococcus aureus DSM 346 by serial dilution assay; assay type: functional
Micrococcus luteus = test: Antimicrobial activity against Micrococcus luteus DSM 1790 by serial dilution assay; assay type: functional
L929 = test: Cytotoxicity in mouse L929 cells; assay type: functional, cell-based; outline: as §1
[2] = Homo sapiens, KB 3-1, read-out: IC50
[3] = Mus musculus, L929, read-out: IC50

Molecule | MIC (Bacillus subtilis) | IC50 (KB 3-1; [2]) [µM] | MIC [1] | MIC (Mucor hiemalis) | MIC (Staphylococcus aureus) | MIC (Micrococcus luteus) | IC50 (L929; l929) | IC50 (KB 3-1; kb 3-1) | IC50 (L929; [3]) [µM]
C=C1CCC[C@@](C)(C(=O)O)[C@@H]1CCc1ccoc1 | 75 µg/mL (≈ 302 µM) | 141 | inactive | 50 µg/mL (≈ 201 µM) | inactive | inactive | Not Active |  | 
C=C1CCC[C@@](C)(CO)[C@@H]1CC/C(=C/CO)CO | inactive |  | inactive | 50 µg/mL (≈ 197 µM) | inactive | inactive | Not Active | Not Active | 
NC[C@H]1O[C@H](O[C@H]2[C@H](O)[C@@H](O[C@H]3O[C@H](CO)[C@@H](O)[C@H](N)[C@H]3O)[C@H](N)C[C@@H]2N)[C@H](O)[C@@H](O)[C@@H]1O [KANAMYCIN] |  |  | 0.4 µg/mL (≈ 0.826 µM) |  |  |  |  |  | 
C=C1CCCC(C)(C)[C@@H]1CC/C(=C/CO)CO | 100 µg/mL (≈ 420 µM) | 79.8 | inactive | 25 µg/mL (≈ 105 µM) | 100 µg/mL (≈ 420 µM) | 100 µg/mL (≈ 420 µM) |  |  | 118
CC1=CC[C@H]([C@@](C)(O)[C@@H](O)C/C=C(\C)C(=O)O)CC1 | inactive |  | inactive | 50 µg/mL (≈ 186 µM) | inactive | inactive |  |  | 
CC1=CC[C@H]([C@@](C)(O)[C@@H](O)[C@@H](O)/C=C(\C)C(=O)O)CC1 | inactive |  | inactive | inactive | inactive | inactive |  |  | 
C/C(=C\c1csc(C)n1)[C@@H]1C[C@@H]2O[C@]2(C)CCC[C@H](C)[C@H](O)[C@@H](C)C(=O)C(C)(C)[C@@H](O)CC(=O)O1 [PATUPILONE] |  | 6.5e-05 |  |  |  |  |  |  | 0.00275
O=C(O)/C=C/c1ccc(O)cc1 [COUMARIC ACID] | inactive |  | inactive | 50 µg/mL (≈ 305 µM) | inactive | inactive | Not Active | Not Active | 
C=C1CCC[C@@](C)(CO)[C@@H]1CCc1ccoc1 | 75 µg/mL (≈ 320 µM) | 27.8 |  |  |  |  |  |  | 59.8
O=C(O)c1cn(C2CC2)c2cc(N3CCNCC3)c(F)cc2c1=O [CIPROFLOXACIN] | 3.1 µg/mL (≈ 9.36 µM) |  |  |  |  |  |  |  | 
NYSTATIN |  |  |  | 16.7 µg/mL |  |  |  |  | 
C=C([C@H]1CC=C(C)CC1)[C@H](O)[C@@H](O)/C=C(\C)C(=O)O | inactive | 173 | inactive | 100 µg/mL (≈ 375 µM) | 100 µg/mL (≈ 375 µM) | inactive |  |  | 
CN(C)[C@@H]1C(O)=C(C(N)=O)C(=O)[C@@]2(O)C(O)=C3C(=O)c4c(O)cccc4[C@@](C)(O)[C@H]3[C@H](O)[C@@H]12 [OXYTETRACYCLINE] |  |  |  |  | 0.4 µg/mL (≈ 0.869 µM) | 0.4 µg/mL (≈ 0.869 µM) |  |  | 
